Measured values reported in ChEMBL document CHEMBL1140801, “Potency and selectivity of P2/P3-modified inhibitors of cysteine proteases from trypanosomes” (Bioorg Med Chem Lett, 2008).

Columns and labels:
Trypanosoma brucei [1] = test: Ratio of Kinact to Ki of Trypanosoma brucei cathepsin B
Outline: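 TbCatB at 40 nM was added to inhibitor dilutions (10–0.1 μM) containing 10 μM Z-Phe-Arg-AMC in buffer A. Progress curves were run for 300 s at room temperature. For hyperbolic k_obs dependence, k_inact and K_i were fitted by nonlinear regression to a two-step irreversible inhibition equation, with an [S]/K_m correction.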

[2] = molecular target: Cruzipain (Trypanosoma cruzi) (UniProt P25779); test: (§1) Inhibition of Trypanosoma cruzi cruzain
Cruzipain (Trypanosoma cruzi), sequence (P25779 123-467 limits assumed): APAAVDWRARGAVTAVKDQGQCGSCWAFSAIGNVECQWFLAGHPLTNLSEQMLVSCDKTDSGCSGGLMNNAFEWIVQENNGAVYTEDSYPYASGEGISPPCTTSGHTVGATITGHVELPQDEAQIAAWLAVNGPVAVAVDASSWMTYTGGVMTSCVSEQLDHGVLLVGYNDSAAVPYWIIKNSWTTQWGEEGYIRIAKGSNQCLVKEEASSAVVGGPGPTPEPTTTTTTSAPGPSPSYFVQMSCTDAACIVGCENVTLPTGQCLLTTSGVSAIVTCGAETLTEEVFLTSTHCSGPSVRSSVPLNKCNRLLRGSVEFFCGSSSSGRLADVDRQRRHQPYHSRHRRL
Outline: (§2)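 Cruzain at 2 nM was added to inhibitor dilutions (10 to 0.01 μM) containing 10 μM Z-Phe-Arg-AMC in buffer A. Progress curves were run for 150 s at room temperature. k_ass came from linear regression when k_obs was linear in [I]. If saturating, k_inact and K_i came from nonlinear fitting to a two-step irreversible inhibition model.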

Cruzipain = Cruzipain (Trypanosoma cruzi, UniProt P25779); test: as §1; outline: as §2
Cruzipain, sequence (P25779 whole entry): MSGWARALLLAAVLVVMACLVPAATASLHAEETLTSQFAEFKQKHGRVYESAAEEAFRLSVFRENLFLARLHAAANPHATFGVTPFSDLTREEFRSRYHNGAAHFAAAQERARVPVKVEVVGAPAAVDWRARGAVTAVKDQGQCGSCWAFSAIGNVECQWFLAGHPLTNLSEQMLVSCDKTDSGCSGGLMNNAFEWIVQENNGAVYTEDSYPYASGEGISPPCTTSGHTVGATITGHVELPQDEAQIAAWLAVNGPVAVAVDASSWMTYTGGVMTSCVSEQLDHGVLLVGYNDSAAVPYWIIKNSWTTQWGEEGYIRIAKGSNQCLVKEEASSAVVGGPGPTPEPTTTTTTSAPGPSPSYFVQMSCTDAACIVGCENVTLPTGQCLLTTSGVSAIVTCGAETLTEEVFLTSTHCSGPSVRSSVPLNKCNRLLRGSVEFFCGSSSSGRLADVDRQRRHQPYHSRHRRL

J774 = test: Cytotoxicity against mouse J774 macrophage; format: cell-based
Outline: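 J774 macrophages infected with T. cruzi were treated with compound at 10 μM. Macrophage toxicity was scored yes/no alongside macrophage survival in days.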

Trypanosoma cruzi = test: Antiparasitic activity against Trypanosoma cruzi in J774 macrophage; format: functional
Outline: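 T. cruzi-infected J774 macrophages exposed to compound at 10 μM; read-out is how many days the macrophages survive, with macrophage toxicity also scored. Untreated infected cultures serve as control.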

Trypanosoma brucei [3] = test: Ratio of Kinact to Ki of Trypanosoma brucei rhodesain
Outline: (§3)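 Rhodesain at 2 nM was added to inhibitor dilutions (10 to 0.01 μM) containing 10 μM Z-Phe-Arg-AMC in buffer A. Progress curves were run for 300 s at room temperature. Linear k_obs versus [I] gave k_ass by linear regression. Hyperbolic dependence gave k_inact and K_i by nonlinear fit to a two-step irreversible mechanism.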

[4] = molecular target: Cruzipain (Trypanosoma cruzi) (UniProt P25779); test: Ratio of Kinact to ki of Trypanosoma cruzi cruzain; outline: as §2
[5] = (§4) Inhibition of Trypanosoma brucei rhodesain; outline: as §3
Trypanosoma brucei [6] = test: as §4; outline: as §3

Compound `CN1CCN(C(=O)N[C@@H](Cc2cccc(C(F)(F)F)c2)C(=O)N[C@H](/C=C/S(=O)(=O)c2ccccc2)CCc2ccccc2)CC1` has a Ka (Trypanosoma brucei [1]) of 400 M⁻¹ s⁻¹, a Kinact [2] of 0.009 s⁻¹ and a Ki (Cruzipain) of 170 nM. For the same compound, the Activity (J774) was “Toxic”, the Survival (Trypanosoma cruzi) was 42 days and the Ka (Trypanosoma brucei [3]) was 81000 M⁻¹ s⁻¹. For the same compound, the Ratio [4] was 53000 M⁻¹ s⁻¹.

For `Cc1cccc(C[C@H](NC(=O)c2ccc3c(c2)OCCO3)C(=O)N[C@H](/C=C/S(=O)(=O)c2ccccc2)CCc2ccccc2)c1`, the Ka (Trypanosoma brucei [1]) was 650 M⁻¹ s⁻¹, the Ki [5] was 37 nM and the Kinact (Trypanosoma brucei [6]) was 0.0093 s⁻¹. For the same compound, the Kinact [2] was 0.001 s⁻¹, the Ki (Cruzipain) was 71 nM and the Ratio (Trypanosoma brucei [3]) was 252000 M⁻¹ s⁻¹. It also gave a Ratio [4] of 14000 M⁻¹ s⁻¹.

In the case of `O=C(N[C@@H](Cc1ccccc1)C(=O)N[C@H](/C=C/S(=O)(=O)c1ccccc1)CCc1ccccc1)c1ccc(C(F)(F)F)cc1`, the Ka (Trypanosoma brucei [1]) is reported as < 5 M⁻¹ s⁻¹, the Ki [5] is reported as 87 nM and the Kinact (Trypanosoma brucei [6]) is reported as 0.009 s⁻¹. For the same compound, the Kinact [2] was 0.0097 s⁻¹, the Ki (Cruzipain) was 97 nM and the Activity (J774) was “Non-toxic”. The Survival (Trypanosoma cruzi) was 8 days, the Ratio (Trypanosoma brucei [3]) was 104000 M⁻¹ s⁻¹ and the Ratio [4] was 100000 M⁻¹ s⁻¹.

In the case of `O=C(N[C@@H](Cc1ccccc1)C(=O)N[C@H](/C=C/S(=O)(=O)c1ccccc1)CCc1ccccc1)c1ccccn1`, the Ka (Trypanosoma brucei [1]) is reported as 70 M⁻¹ s⁻¹, the Ki [5] is reported as 910 nM and the Kinact (Trypanosoma brucei [6]) is reported as 0.14 s⁻¹. The Kinact [2] was 0.03 s⁻¹, the Ki (Cruzipain) was 250 nM and the Activity (J774) was “Non-toxic”. For the same compound, the Survival (Trypanosoma cruzi) was 42 days, the Ratio (Trypanosoma brucei [3]) was 150000 M⁻¹ s⁻¹ and the Ratio [4] was 120000 M⁻¹ s⁻¹.

Compound `Cc1ccc(C[C@H](NC(=O)c2ccc3c(c2)OCCO3)C(=O)N[C@H](/C=C/S(=O)(=O)c2ccccc2)CCc2ccccc2)cc1` has a Ka (Trypanosoma brucei [1]) of 600 M⁻¹ s⁻¹, a Ki [5] of 20 nM and a Kinact (Trypanosoma brucei [6]) of 0.031 s⁻¹. For the same compound, the Kinact [2] was 0.006 s⁻¹, the Ki (Cruzipain) was 19 nM and the Ratio (Trypanosoma brucei [3]) was 1.57e+06 M⁻¹ s⁻¹. For the same compound, the Ratio [4] was 311000 M⁻¹ s⁻¹.

With `CN1CCN(C(=O)N[C@@H](Cc2ccccc2)C(=O)N[C@H](/C=C/S(=O)(=O)c2ccccc2)CCc2ccccc2)CC1` [K-777] the Ka (Trypanosoma brucei [1]) was 1000 M⁻¹ s⁻¹, the Ki [5] was 270 nM and the Activity (J774) was “Non-toxic”. For the same compound, the Survival (Trypanosoma cruzi) was 42 days.

For `O=C(N[C@@H](Cc1cccc(C(F)(F)F)c1)C(=O)N[C@H](/C=C/S(=O)(=O)c1ccccc1)CCc1ccccc1)c1cc(F)cc(F)c1`, the Ki [5] was 33 nM, the Kinact (Trypanosoma brucei [6]) was 0.0017 s⁻¹ and the Activity (J774) was “Non-toxic”. It also gave a Survival (Trypanosoma cruzi) of 23 days and a Ratio (Trypanosoma brucei [3]) of 52000 M⁻¹ s⁻¹.

Work on `Cc1ccc(C[C@H](NC(=O)c2ccc(C(F)(F)F)cc2)C(=O)N[C@H](/C=C/S(=O)(=O)c2ccccc2)CCc2ccccc2)cc1` yielded a Ki [5] of 33 nM, a Kinact (Trypanosoma brucei [6]) of 0.014 s⁻¹ and a Kinact [2] of 0.0049 s⁻¹. For the same compound, the Ki (Cruzipain) was 45 nM, the Ratio (Trypanosoma brucei [3]) was 420000 M⁻¹ s⁻¹ and the Ratio [4] was 109000 M⁻¹ s⁻¹.

In the case of `Cc1ccc(C[C@H](NC(=O)c2ccccn2)C(=O)N[C@H](/C=C/S(=O)(=O)c2ccccc2)CCc2ccccc2)cc1`, the Ka (Trypanosoma brucei [1]) is reported as 60 M⁻¹ s⁻¹, the Ki [5] is reported as 880 nM and the Kinact (Trypanosoma brucei [6]) is reported as 0.29 s⁻¹. For the same compound, the Kinact [2] was 0.027 s⁻¹, the Ki (Cruzipain) was 1700 nM and the Ratio (Trypanosoma brucei [3]) was 327000 M⁻¹ s⁻¹. For the same compound, the Ratio [4] was 16000 M⁻¹ s⁻¹.

In the case of `CN1CCN(C(=O)N[C@@H](Cc2cccnc2)C(=O)N[C@H](/C=C/S(=O)(=O)c2ccccc2)CCc2ccccc2)CC1`, the Ka (Trypanosoma brucei [1]) is reported as 800 M⁻¹ s⁻¹, the Kinact [2] is reported as 0.16 s⁻¹ and the Ki (Cruzipain) is reported as 3600 nM. For the same compound, the Ka (Trypanosoma brucei [3]) was 55000 M⁻¹ s⁻¹ and the Ratio [4] was 45000 M⁻¹ s⁻¹.

For `O=C(N[C@@H](Cc1ccccc1)C(=O)N[C@H](/C=C/S(=O)(=O)c1ccccc1)CCc1ccccc1)c1cc(F)cc(F)c1`, the Ki [5] was 66 nM, the Kinact (Trypanosoma brucei [6]) was 0.021 s⁻¹ and the Kinact [2] was 0.31 s⁻¹. For the same compound, the Ki (Cruzipain) was 980 nM, the Activity (J774) was “Toxic” and the Survival (Trypanosoma cruzi) was 12 days. The Ratio (Trypanosoma brucei [3]) was 317000 M⁻¹ s⁻¹ and the Ratio [4] was 31000 M⁻¹ s⁻¹.

`Cc1cccc(C[C@H](NC(=O)c2ccccn2)C(=O)N[C@H](/C=C/S(=O)(=O)c2ccccc2)CCc2ccccc2)c1` gave a Ka (Trypanosoma brucei [1]) of 100 M⁻¹ s⁻¹, a Ki [5] of 230 nM and a Kinact (Trypanosoma brucei [6]) of 0.04 s⁻¹. It also gave a Kinact [2] of 0.01 s⁻¹, a Ki (Cruzipain) of 280 nM and a Ratio (Trypanosoma brucei [3]) of 173000 M⁻¹ s⁻¹. The Ratio [4] was 36000 M⁻¹ s⁻¹.

Compound `O=C(N[C@@H](Cc1ccccc1)C(=O)N[C@H](/C=C/S(=O)(=O)c1ccccc1)CCc1ccccc1)c1ccc2c(c1)OCCO2` has a Ka (Trypanosoma brucei [1]) of 540 M⁻¹ s⁻¹, a Ki [5] of 85 nM and a Kinact (Trypanosoma brucei [6]) of 0.019 s⁻¹. It also gave a Kinact [2] of 0.0056 s⁻¹, a Ki (Cruzipain) of 80 nM and a Ratio (Trypanosoma brucei [3]) of 223000 M⁻¹ s⁻¹. The Ratio [4] was 70000 M⁻¹ s⁻¹.

With `Cc1cccc(C[C@H](NC(=O)N2CCN(C)CC2)C(=O)N[C@H](/C=C/S(=O)(=O)c2ccccc2)CCc2ccccc2)c1` the Ratio (Trypanosoma brucei [1]) was 19000 M⁻¹ s⁻¹, the Ki [5] was 170 nM and the Kinact (Trypanosoma brucei [6]) was 0.088 s⁻¹. For the same compound, the Kinact [2] was 0.86 s⁻¹, the Ki (Cruzipain) was 3300 nM and the Activity (J774) was “Non-toxic”. The Survival (Trypanosoma cruzi) was 42 days, the Ratio (Trypanosoma brucei [3]) was 517000 M⁻¹ s⁻¹ and the Ratio [4] was 257000 M⁻¹ s⁻¹.

In the case of `O=C(N[C@@H](Cc1cccc(C(F)(F)F)c1)C(=O)N[C@H](/C=C/S(=O)(=O)c1ccccc1)CCc1ccccc1)c1ccccn1`, the Ka (Trypanosoma brucei [1]) is reported as 500 M⁻¹ s⁻¹, the Ki [5] is reported as 280 nM and the Kinact (Trypanosoma brucei [6]) is reported as 0.0017 s⁻¹. The Kinact [2] was 0.00047 s⁻¹, the Ki (Cruzipain) was 150 nM and the Ratio (Trypanosoma brucei [3]) was 6000 M⁻¹ s⁻¹. The Ratio [4] was 3100 M⁻¹ s⁻¹.

Compound `Cc1cccc(C[C@H](NC(=O)c2cc(F)cc(F)c2)C(=O)N[C@H](/C=C/S(=O)(=O)c2ccccc2)CCc2ccccc2)c1` has a Ratio (Trypanosoma brucei [1]) of 16000 M⁻¹ s⁻¹, a Kinact (Trypanosoma brucei [6]) of 0.023 s⁻¹ and a Kinact [2] of 0.0052 s⁻¹. The Ki (Cruzipain) was 50 nM, the Activity (J774) was “Toxic” and the Survival (Trypanosoma cruzi) was 12 days. The Ratio (Trypanosoma brucei [3]) was 456000 M⁻¹ s⁻¹ and the Ratio [4] was 105000 M⁻¹ s⁻¹.

In the case of `Cc1ccc(C[C@H](NC(=O)c2cc(F)cc(F)c2)C(=O)N[C@H](/C=C/S(=O)(=O)c2ccccc2)CCc2ccccc2)cc1`, the Ki [5] is reported as 30 nM, the Kinact (Trypanosoma brucei [6]) is reported as 0.011 s⁻¹ and the Kinact [2] is reported as 0.012 s⁻¹. For the same compound, the Ki (Cruzipain) was 350 nM, the Ratio (Trypanosoma brucei [3]) was 366000 M⁻¹ s⁻¹ and the Ratio [4] was 34000 M⁻¹ s⁻¹.

For `Cc1ccc(C[C@H](NC(=O)N2CCN(C)CC2)C(=O)N[C@H](/C=C/S(=O)(=O)c2ccccc2)CCc2ccccc2)cc1`, the Ratio (Trypanosoma brucei [1]) was 10000 M⁻¹ s⁻¹, the Ki [5] was 120 nM and the Kinact (Trypanosoma brucei [6]) was 0.11 s⁻¹. For the same compound, the Ratio (Trypanosoma brucei [3]) was 852000 M⁻¹ s⁻¹ and the Ka [4] was 440000 M⁻¹ s⁻¹.

`Cc1cccc(C[C@H](NC(=O)c2ccc(C(F)(F)F)cc2)C(=O)N[C@H](/C=C/S(=O)(=O)c2ccccc2)CCc2ccccc2)c1` gave a Ki [5] of 43 nM, a Kinact (Trypanosoma brucei [6]) of 0.005 s⁻¹ and a Kinact [2] of 0.0035 s⁻¹. The Ki (Cruzipain) was 92 nM, the Activity (J774) was “Toxic” and the Survival (Trypanosoma cruzi) was 8 days. For the same compound, the Ratio (Trypanosoma brucei [3]) was 116000 M⁻¹ s⁻¹ and the Ratio [4] was 38000 M⁻¹ s⁻¹.
